Measurements as given in ChEMBL document CHEMBL1142436, “Design and synthesis of 4-substituted indolo[3,2-e][1,2,3]triazolo[1,5-a]pyrimidine derivatives with antitumor activity” (2008).

Legend:
Assay type in all cases: functional
K562 = test: Growth inhibition of human K562 cells after 48 hrs; conditions: K562, 48 h; for TGI: read-out: pTGI (converted)
Procedure, shortened: (§1)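 NCI ~60-line screen. Cells were grown in RPMI 1640 with 5% FBS and 2 mM L-glutamine and plated at 5000–40000 cells/well. After a 24 h preincubation, five drug concentrations from DMSO stocks were added for 48 h at 37 °C. Cells were TCA-fixed, stained with SRB and read at 515 nm. GI50 was taken from time-zero and control absorbances and reported as pGI50.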

MDA-MB-435 = test: Growth inhibition of human MDA-MB435 cells after 48 hrs; conditions: MDA-MB-435, 48 h; for TGI: read-out: pTGI (converted); procedure, shortened: as §1
T47D = test: Growth inhibition of human T47D cells after 48 hrs; conditions: for CC50: read-out: Log LC50 (the source's name) (converted); for TGI: read-out: pTGI (converted)
Procedure, shortened: (§2)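 NCI 60-line screen: cells in RPMI 1640 with 5% FBS and 2 mM L-glutamine, plated at 5000–40000 cells/well, grown 24 h (37 °C, 5% CO₂), then exposed to five 10-fold or ½-log dilutions (DMSO stock) for 48 h. Fixed with TCA (final 10% for adherent cells, 16% for suspension cells), then SRB stained with absorbance at 515 nm. GI50 from percentage growth relative to time-zero and control wells.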

EKVX = test: Growth inhibition of human EKVX cells after 48 hrs; conditions: for TGI: read-out: pTGI (converted); procedure, shortened: as §1
HOP-62 = test: Growth inhibition of human HOP62 cells after 48 hrs; conditions: HOP-62, 48 h; for TGI: read-out: pTGI (converted); procedure, shortened: as §1
HOP-92 = test: Growth inhibition of human HOP92 cells after 48 hrs; conditions: HOP-92, 48 h; for TGI: read-out: pTGI (converted); procedure, shortened: as §1
NCI-H23 = test: Growth inhibition of human NCI-H23 cells after 48 hrs; conditions: for CC50: read-out: Log LC50 (the source's name) (converted); for TGI: read-out: pTGI (converted); procedure, shortened: as §1
COLO 205 = test: Growth inhibition of human COLO205 cells after 48 hrs; conditions: COLO 205, 48 h; for TGI: read-out: pTGI (converted); procedure, shortened: as §1
SW-620 = test: Growth inhibition of human SW620 cells after 48 hrs; conditions: SW-620, 48 h; for TGI: read-out: pTGI (converted); procedure, shortened: as §2
SF-268 = test: Growth inhibition of human SF268 cells after 48 hrs; conditions: SF-268, 48 h; for CC50: read-out: Log LC50 (the source's name) (converted); for TGI: read-out: pTGI (converted); procedure, shortened: as §1
SF-539 = test: Growth inhibition of human SF539 cells after 48 hrs; conditions: SF-539, 48 h; for TGI: read-out: pTGI (converted); procedure, shortened: as §1
SNB-75 = test: Growth inhibition of human SNB75 cells after 48 hrs; conditions: SNB-75, 48 h; procedure, shortened: as §2
LOX IMVI = test: Growth inhibition of human LOXIMVI cells after 48 hrs; conditions: for TGI: read-out: pTGI (converted); procedure, shortened: as §1
Malme-3M = test: Growth inhibition of human MALME3M cells after 48 hrs; conditions: for TGI: read-out: pTGI (converted); procedure, shortened: as §1
SK-MEL-2 = test: Growth inhibition of human SK-MEL2 cells after 48 hrs; conditions: SK-MEL-2, 48 h; for TGI: read-out: pTGI (converted); procedure, shortened: as §1
IGROV-1 = test: Growth inhibition of human IGROV1 cells after 48 hrs; conditions: IGROV-1, 48 h; procedure, shortened: as §1
OVCAR-4 = test: Growth inhibition of human OVCAR4 cells after 48 hrs; conditions: OVCAR-4, 48 h; for TGI: read-out: pTGI (converted); procedure, shortened: as §1
SK-OV-3 = test: Growth inhibition of human SKOV3 cells after 48 hrs; conditions: SK-OV-3, 48 h; for TGI: read-out: pTGI (converted); procedure, shortened: as §2
786-0 = test: Growth inhibition of human 786-0 cells after 48 hrs; conditions: 786-0, 48 h; for TGI: read-out: pTGI (converted); procedure, shortened: as §1
TK-10 = test: Growth inhibition of human TK10 cells after 48 hrs; conditions: TK-10, 48 h; for TGI: read-out: pTGI (converted); procedure, shortened: as §2
UO-31 = test: Growth inhibition of human UO31 cells after 48 hrs; conditions: UO-31, 48 h; for TGI: read-out: pTGI (converted); procedure, shortened: as §2
PC-3 = test: Growth inhibition of human PC3 cells after 48 hrs; conditions: PC-3, 48 h; for TGI: read-out: pTGI (converted); procedure, shortened: as §1
NCI/ADR-RES = test: Growth inhibition of human NCI/ADR-RES cells after 48 hrs; conditions: for TGI: read-out: pTGI (converted); procedure, shortened: as §1
SR = test: Growth inhibition of human SR cells after 48 hrs; procedure, shortened: as §2

## CCOC(=O)CNC(=O)CCCn1c(=O)c2c3ccccc3n(C)c2n2nnc(-c3ccccc3)c12
K562
  GI50: 4.68 µM
  LC50: > 50.1 µM
  TGI: > 50.1 µM
MDA-MB-435
  GI50: > 50.1 µM
  LC50: 39.8 µM
  TGI: 20 µM
T47D
  GI50: 43.7 µM
  CC50: > 50.1 µM
  TGI: > 50.1 µM
EKVX
  GI50: > 50.1 µM
  LC50: > 50.1 µM
  TGI: 20.4 µM
HOP-62
  GI50: 5.89 µM
  LC50: > 50.1 µM
  TGI: 17.8 µM
HOP-92
  GI50: > 50.1 µM
  LC50: 3.63 µM
  TGI: 14.8 µM
NCI-H23; Homo sapiens, NCI-H23, 48 h
  GI50: 11.7 µM
  CC50: > 50.1 µM
  TGI: > 50.1 µM
COLO 205
  GI50: > 50.1 µM
  LC50: > 50.1 µM
  TGI: > 50.1 µM
SW-620
  GI50: > 50.1 µM
  LC50 (lethal concentration, 50% cell kill): > 50.1 µM
  TGI: > 50.1 µM
SF-268
  GI50: 14.1 µM
  CC50: > 50.1 µM
  TGI: > 50.1 µM
SF-539
  GI50: 4.27 µM
  LC50 (concentration killing 50% of cells): 28.8 µM
  TGI: 11.7 µM
SNB-75
  GI50: 1.12 µM
  LC50: 17 µM
LOX IMVI
  GI50: 25.1 µM
  LC50 (lethal concentration, 50% cell kill): > 50.1 µM
  TGI: > 50.1 µM
Malme-3M
  GI50: > 50.1 µM
  LC50: > 50.1 µM
  TGI: > 50.1 µM
SK-MEL-2
  GI50: 9.55 µM
  LC50: > 50.1 µM
  TGI: 28.8 µM
IGROV-1
  GI50: 8.91 µM
  LC50: > 50.1 µM
IGROV-1; read-out: pTGI (converted)
  TGI: 30.2 µM
OVCAR-4
  GI50: > 50.1 µM
  LC50: > 50.1 µM
  TGI: > 50.1 µM
SK-OV-3
  GI50: 6.76 µM
  LC50: > 50.1 µM
  TGI: 43.7 µM
786-0
  GI50: 5.13 µM
  LC50: > 50.1 µM
  TGI: 17.4 µM
TK-10
  GI50: 8.71 µM
  LC50: > 50.1 µM
  TGI: 20.9 µM
UO-31
  GI50: 47.9 µM
  LC50: > 50.1 µM
  TGI: > 50.1 µM
PC-3
  GI50: 8.51 µM
  LC50: > 50.1 µM
  TGI: > 50.1 µM
NCI/ADR-RES
  GI50: > 50.1 µM
  LC50 (concentration killing 50% of cells): > 50.1 µM
  TGI: > 50.1 µM

## Cn1c2ccccc2c2c(=O)n(CCCC(=O)NCCc3c[nH]cn3)c3c(-c4ccccc4)nnn3c21
K562
  GI50: 8.91 µM
  LC50: > 50.1 µM
  TGI: 26.9 µM
MDA-MB-435
  GI50: 10.2 µM
  LC50: 39.8 µM
  TGI: 20 µM
T47D
  GI50: 10.5 µM
  CC50: > 50.1 µM
  TGI: 25.1 µM
SR
  GI50: 4.07 µM
  LC50: > 50.1 µM
SR; read-out: pTGI (converted)
  TGI: > 50.1 µM
EKVX
  GI50: 10 µM
  LC50: > 50.1 µM
  TGI: 24 µM
HOP-62
  GI50: 7.59 µM
  LC50: 37.2 µM
  TGI: 17 µM
HOP-92
  GI50: 1.35 µM
  LC50: 44.7 µM
  TGI: 5.5 µM
NCI-H23; Homo sapiens, NCI-H23, 48 h
  TGI: 46.8 µM
NCI-H23
  CC50: 13.2 µM
COLO 205
  GI50: 8.51 µM
  LC50: 44.7 µM
  TGI: 19.5 µM
SW-620
  GI50: 12.9 µM
  LC50 (lethal concentration, 50% cell kill): > 50.1 µM
  TGI: 30.2 µM
SF-268
  GI50: 11.7 µM
  CC50: > 50.1 µM
  TGI: 31.6 µM
SF-539
  GI50: 9.33 µM
  LC50 (concentration killing 50% of cells): 31.6 µM
  TGI: 17.4 µM
SNB-75
  GI50: 10.5 µM
  LC50: 33.1 µM
SNB-75; read-out: pTGI (converted)
  TGI: 18.6 µM
LOX IMVI
  GI50: 11.2 µM
  LC50 (lethal concentration, 50% cell kill): 46.8 µM
  TGI: 22.9 µM
Malme-3M
  GI50: 7.59 µM
  LC50: 37.2 µM
  TGI: 16.6 µM
SK-MEL-2
  GI50: 10.2 µM
  LC50: 42.7 µM
  TGI: 20.9 µM
OVCAR-4
  GI50: 10.2 µM
  LC50: 41.7 µM
  TGI: 20.4 µM
SK-OV-3
  GI50: 10.2 µM
  LC50: 33.9 µM
  TGI: 18.6 µM
786-0
  GI50: 2.19 µM
  LC50: 26.9 µM
  TGI: 8.13 µM
TK-10
  GI50: 4.79 µM
  LC50: 26.9 µM
  TGI: 11.5 µM
UO-31
  GI50: 7.41 µM
  LC50: 29.5 µM
  TGI: 14.8 µM
PC-3
  GI50: 8.91 µM
  LC50: 44.7 µM
  TGI: 20 µM
NCI/ADR-RES
  GI50: > 50.1 µM
  LC50 (concentration killing 50% of cells): > 50.1 µM
  TGI: > 50.1 µM
